Measurements published in ChEMBL document CHEMBL4825662 (J Med Chem, 2021).

Legend:
[1] = Intrinsic clearance in Sprague-Dawley rat liver microsomes preincubated followed by NADPH addition and measured up to 45 mins by LC-MS/MS analysis; assay type: ADME, Microsome
Human orthopneumovirus [2] = assay: Antiviral activity against Respiratory syncytial virus A Memphis 37b infected in human assessed as reduction in mean AUC of viral load at 200 mg administered twice daily administered for 5 days by cell-based infectivity assay; assay type: functional; design: scale not given: the % may be the effect or the level left; conditions: time 5 day
How it was run: (§1)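 Healthy adult volunteers aged 18–45 with low serum pre-existing RSV-specific antibodies were challenged on day zero with about 4 log10 PFU of RSV-A Memphis 37b. Subjects were randomized into 3 equal groups: 200 mg, 350 mg or placebo twice daily for 5 days, begun after infection was confirmed. Viral load in nasal wash was measured by RT-qPCR or by cell-based infectivity assay, and AUC was compared with placebo.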

[3] = Half life in Beagle dog at 0.3 mg/kg, iv measured after 0.03 to 24 hrs by UHPLC-TOF method; assay type: ADME, organism-based, Canis lupus familiaris; conditions: in vivo, time 0.03-24 hrs
How it was run: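 Dogs dosed IV as a suspension of amorphous solid. Serial blood at 2, 5, 15 min and 1, 2, 4, 8, 12, 24 h into heparinized tubes, centrifuged at 4 °C for 10 min at 3000g. Plasma snap-frozen and stored at −20 °C, then analysed by UHPLC-TOF.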

Human orthopneumovirus [4] = assay: Antiviral activity against Respiratory syncytial virus A2 infected in Balb/C mouse assessed as reduction in viral titers in lung homogenates at 10 mg/kg, po treated 2 hrs prior to viral infection followed by compound redosing at 24 hrs and measured after 5 days post infection by plaque assay relative to control; assay type: functional, human respiratory syncytial virus; design: scale not given: the % may be the effect or the level left
How it was run: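 Female Balb/C mice aged 7–8 weeks, 6 per group, received two oral doses 2 h before and 24 h after intranasal inoculation with 5 × 10⁶ pfu of RSV A2. Mice were euthanized on day 5. Lung homogenate titers were determined by plaque assay on Vero cells and expressed as a percentage of the control group.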

[5] = Oral bioavailability in Beagle dog at 3 mg/kg measured after 0.03 to 24 hrs by UHPLC-TOF method; assay type: ADME, organism-based, Canis lupus familiaris; conditions: Beagle, in vivo, time 0.03-24 hrs
How it was run: (§2)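 Dogs examined by a veterinary surgeon before each session, fed 2 h post-dose, water ad libitum, dosed as amorphous-solid suspension. Serial blood into heparinized tubes, centrifuged at 4 °C for 10 min at 3000g; plasma snap-frozen at −20 °C. IV sampling 2 min–24 h, oral 15 min–24 h. Plasma analysed by UHPLC-quadrupole-TOF MS.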

[6] = Tmax in Beagle dog at 3 mg/kg, […] by UHPLC-TOF method; assay type: ADME, organism-based, Canis lupus familiaris; conditions: in vivo, po
[7] = Volume of distribution at steady state in Beagle dog at 0.3 mg/kg, iv measured after 0.03 to 24 hrs by UHPLC-TOF method; assay type: ADME, organism-based, Canis lupus familiaris; conditions: in vivo, time 0.03-24 hrs, read-out: Vdss; how it was run: as §2
Human orthopneumovirus [8] = assay: Antiviral activity against Respiratory syncytial virus A Memphis 37b infected in human assessed as reduction in mean AUC of viral load at 350 mg administered twice daily administered for 5 days by RT-qPCR analysis; assay type: functional; design: scale not given: the % may be the effect or the level left; conditions: time 5 day; how it was run: as §1
[9] = Intrinsic clearance in Beagle dog hepatocytes at 3 uM assessed per million cells measured up to 60 mins by LC-MS/MS analysis; assay type: ADME, cell-based, Canis lupus familiaris, Hepatocyte; conditions: read-out: CLH
[10] = Cmax in Sprague-Dawley rat at 50 mg/kg, po measured after 0.02 to 24 hrs by UHPLC-TOF method; assay type: ADME, organism-based; design: route oral, dose 50 mg/kg, time 0.02-24 hrs; conditions: in vivo
[11] = Half life in human liver microsomes preincubated followed by NADPH addition and measured up to 45 mins by LC-MS/MS analysis; assay type: ADME, Microsome
[12] = Half life in Sprague-Dawley rat at 50 mg/kg, po measured after 0.02 to 24 hrs by UHPLC-TOF method; conditions: in vivo

`NCc1ccc2c(c1)nc(CN1C(=O)C3(CC3)c3ccc(F)cc31)n2CCCC(F)(F)F` [SISUNATOVIR] showed a Microsomal intrinsic clearance [1] of 17 µL/min, an Activity (Human orthopneumovirus [2]) of 76.42% and a half-life [3] of 12.3 h. The Activity (Human orthopneumovirus [4]) was 92%, the bioavailability [5] was 44.2% and the Tmax [6] was 4 h. It also gave a Vd [7] of 17.6 L/kg, an Activity (Human orthopneumovirus [8]) of 63.05% and a hepatocyte CLint at 3 µM [9] of 2.4 µL/min/1e6 cells. For the same compound, the Cmax [10] was 475 ng/mL, the half-life [11] was 0.533 h and the half-life [12] was 5.9 h.
